Calls of active or inactive are those of the source. The rule behind the calls is not given here.
Legend:
[1] = tested on: Hepatitis C virus; experiment: Antiviral activity against HCV genotype 1b Con1 infected in human HuH5.2 cells assessed as reduction in viral replication incubated for 3 days by luciferase reporter gene assay; format: functional, organism-based, Hepacivirus hominis; settings: subtype 1b Con1, Huh-5-2, 72 h
Outline: (§1)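 Stable subgenomic replicon cell lines (Huh5-2 HCV 1b Con1 firefly luciferase; Huh7.5-3a S52, Huh7.5-4a ED43; Huh7-D2 DENV2 16681 Renilla luciferase) seeded 1×10^4 cells/well, 24 h at 37 °C, then serial compound dilutions in complete DMEM without G418 for 3 days at 37 °C. Lysate F-Luc or R-Luc (12 μM coelenterazine, pH 7.4 buffer) normalized to Bradford protein, expressed as % of DMSO control. EC50 from nonlinear regression of log concentration.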

[2] = tested on: Hepatitis C virus; experiment: Antiviral activity against HCV genotype 3a S52 infected in human HuH7.5 cells assessed as reduction in viral replication incubated for 3 days by luciferase reporter gene assay; format: functional, organism-based, Hepacivirus hominis; settings: subtype 3a S52, Huh7.5, 72 h; outline: as §1
[3] = tested on: Hepatitis C virus; experiment: Antiviral activity against HCV genotype 4a ED43 infected in human HuH7.5 cells assessed as reduction in viral replication incubated for 3 days by luciferase reporter gene assay; format: functional, organism-based, Hepacivirus hominis; settings: subtype 4a ED43, Huh7.5, 72 h; outline: as §1
[4] = tested on: dengue virus type 2; experiment: Antiviral activity against DENV 2 16681 infected in human HuH7 cells assessed as reduction in viral replication incubated for 3 days by luciferase reporter gene assay; format: functional, organism-based; settings: Dengue virus, 16681, Huh-7, 72 h; outline: as §1
[5] = Selectivity index, ratio of CC50 for human Huh5.2 cells to EC50 for HCV genotype 1b Con1; format: toxicity; settings: read-out: Ratio CC50/EC50
Outline: (§2)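 Viability read as intracellular ATP, not MTT: 10^4 Huh5-2 cells/well, after 24 h exposed to compounds 72 h at 37 °C, 5% CO2, lysed, luminescent ATP kit read, ATP normalized to protein. CC50 versus DMSO control via nonlinear regression of log concentration; mean ± SD of three independent experiments in triplicate. SI = CC50/EC50.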

[6] = Selectivity index, ratio of CC50 for human Huh5.2 cells to EC50 for HCV genotype 3a S52; format: toxicity; settings: read-out: Ratio CC50/EC50; outline: as §2
[7] = Selectivity index, ratio of CC50 for human Huh5.2 cells to EC50 for HCV genotype 4a ED43; format: toxicity; settings: read-out: Ratio CC50/EC50; outline: as §2
[8] = Selectivity index, ratio of CC50 for human Huh5.2 cells to EC50 for DENV2 16681; format: toxicity; settings: read-out: Ratio CC50/EC50
[9] = tested on: Trypanosoma brucei; experiment: Antitrypanosomal activity against Trypanosoma brucei 221 bloodstream form assessed as inhibition of growth incubated for 4 days by resazurin dye based fluorescence assay; format: functional, organism-based; settings: Trypanosoma brucei, 221, 96 h
[10] = tested on: Trypanosoma cruzi; experiment: Antitrypanosomal activity against Trypanosoma cruzi strain CL Brener epimastigotes form assessed as inhibition of growth incubated for 4 days by resazurin dye based fluorescence assay; format: functional, organism-based; settings: 96 h
[11] = Cytotoxicity against rat L6 cells assessed as reduction in cell viability incubated for 6 days by resazurin dye based fluorescence assay
Outline: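 Rat skeletal myoblast L6 cells seeded in triplicate at 1 × 10⁴ mL⁻¹ in growth medium containing a range of compound concentrations, 6 days at 37 °C; resazurin added, 8 h further, fluorescence read. CC50 = concentration giving 50% growth inhibition; mean of triplicate experiments ± SEM.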

[12] = Selectivity index, ratio of CC50 for rat L6 cells to EC50 for Trypanosoma brucei 221 bloodstream form; format: toxicity; settings: read-out: Ratio CC50/EC50
Outline: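 T. brucei strain 221 bloodstream forms in modified Iscove's medium diluted to 2.5 × 10⁴ mL⁻¹, eight-point concentration curves at 37 °C; resazurin added after 48 h, further 16 h incubation; fluorescence at excitation 545 nm, emission 590 nm. EC50 and EC90 from triplicate experiments. SI = L6 CC50/EC50.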

[13] = Cytotoxicity against human HuH5.2 cells assessed as reduction in cell viability incubated for 72 hrs by measuring intracellular ATP levels
[14] = molecular target: T1, Nonstructural protein 5A (Hepatitis C virus, UniProt Q5L478); experiment: Inhibition of HCV genotype 1b NS5A; parameters: species or system Hepatitis C virus subtype 1b
T1 sequence (Q5L478 whole entry): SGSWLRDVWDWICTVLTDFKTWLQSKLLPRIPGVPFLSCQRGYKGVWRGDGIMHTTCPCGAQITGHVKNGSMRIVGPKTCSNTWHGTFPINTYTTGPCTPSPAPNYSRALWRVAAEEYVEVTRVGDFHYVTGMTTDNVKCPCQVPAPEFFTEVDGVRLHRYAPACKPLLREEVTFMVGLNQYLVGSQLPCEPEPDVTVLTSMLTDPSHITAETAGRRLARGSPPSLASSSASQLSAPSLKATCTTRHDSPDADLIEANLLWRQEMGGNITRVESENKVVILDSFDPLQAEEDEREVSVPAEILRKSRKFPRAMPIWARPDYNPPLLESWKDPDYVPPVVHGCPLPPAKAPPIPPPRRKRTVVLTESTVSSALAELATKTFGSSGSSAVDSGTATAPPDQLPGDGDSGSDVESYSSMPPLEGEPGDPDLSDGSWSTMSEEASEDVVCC

[15] = Selectivity index, ratio of CC50 for rat L6 cells to EC50 for Trypanosoma cruzi strain CL Brener epimastigotes; format: toxicity; settings: read-out: Ratio CC50/EC50
[16] = molecular target: RNA-directed RNA polymerase (Hepacivirus hominis, UniProt O39930); experiment: Inhibition of HCV genotype 1b NS5B RNA dependent RNA polymerase; parameters: species or system Hepatitis C virus subtype 1b
Chain of RNA-directed RNA polymerase (O39930 whole entry): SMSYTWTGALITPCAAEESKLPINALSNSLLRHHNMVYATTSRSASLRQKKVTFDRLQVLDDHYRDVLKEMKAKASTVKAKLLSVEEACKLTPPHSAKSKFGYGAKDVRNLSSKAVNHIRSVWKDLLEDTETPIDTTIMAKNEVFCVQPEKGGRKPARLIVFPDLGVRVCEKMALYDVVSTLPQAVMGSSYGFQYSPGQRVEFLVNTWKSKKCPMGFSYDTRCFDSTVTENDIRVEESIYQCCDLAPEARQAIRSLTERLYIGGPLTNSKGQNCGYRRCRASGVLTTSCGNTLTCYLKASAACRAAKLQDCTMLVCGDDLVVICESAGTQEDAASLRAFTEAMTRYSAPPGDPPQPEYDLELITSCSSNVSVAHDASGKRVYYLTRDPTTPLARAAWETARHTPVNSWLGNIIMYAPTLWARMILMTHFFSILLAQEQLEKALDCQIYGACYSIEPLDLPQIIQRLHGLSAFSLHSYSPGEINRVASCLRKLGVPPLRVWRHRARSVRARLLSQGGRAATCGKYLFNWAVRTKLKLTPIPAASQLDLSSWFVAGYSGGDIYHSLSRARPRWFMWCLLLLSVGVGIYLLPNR

[17] = tested on: Hepatitis C virus; experiment: Antiviral activity against HCV genotype 4a ED43 infected in human HuH7.5 cells assessed as reduction in viral RNA at 0.01 to 10 uM incubated for 3 days by qRT-PCR analysis; format: functional, organism-based; settings: Hepacivirus hominis, subtype 4a ED43
Outline: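 Huh7.5-4a replicon cells treated with serial dilutions or DMSO; (+) strand HCV RNA quantified by RT-qPCR, normalized to housekeeping gene YWHAZ mRNA, expressed as percentage of solvent-treated control.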

Row | Structure (SMILES) | EC50 [1] | EC50 [2] | EC50 [3] | EC50 [4] | selectivity ratio [5] | selectivity ratio [6] | selectivity ratio [7] | selectivity ratio [8] | EC50 [9] | EC90 [9] | EC50 [10] | EC90 [10] | CC50 at 144 h [11] | selectivity ratio [12] | CC50 at 72 h [13] | EC50 [14] | selectivity ratio [15] | EC50 [16] | Activity [17]
1 | O=C(CN1C(=O)NC2(CCCc3ccccc32)C1=O)NO (configuration not stated) | 1410 nM | 2370 nM | 380 nM | 61500 nM | > 142 | > 84 | > 526 | > 3 | 710 nM | 1270 nM | > 30000 nM | > 30000 nM | 419000 nM | 590 | > 200000 nM | – | – | – | –
2 | COC(=O)N[C@H](C(=O)N1CCC[C@H]1c1nc(-c2ccc(-c3ccc(-c4c[nH]c([C@@H]5CCCN5C(=O)[C@@H](NC(=O)OC)C(C)C)n4)cc3)cc2)c[nH]1)C(C)C [DACLATASVIR] | – | – | – | – | – | – | – | – | – | – | – | – | – | – | – | 0.002 nM | – | – | –
3 | O=C(CN1C(=O)NC2(CCc3ccccc32)C1=O)NO (configuration not stated) | 2920 nM | 2970 nM | 580 nM | 96300 nM | > 68 | > 67 | > 345 | > 2 | 440 nM | 800 nM | > 30000 nM | > 30000 nM | 268000 nM | 609 | > 200000 nM | – | – | – | –
4 | O=C(CN1C(=O)N(Cc2ccccc2)C2(CCc3ccccc32)C1=O)NO (configuration not stated) | 220 nM | – | 140 nM | – | 34 | – | 54 | – | 101 nM | 192 nM | 1700 nM | 3010 nM | 6270 nM | 62 | 7530 nM | – | 4 | – | –
5 | CN1C(=O)N(CC(=O)NO)C(=O)C12CCCCc1ccccc12 (configuration not stated) | 1180 nM | – | 110 nM | – | 95 | – | 1020 | – | 230 nM | 300 nM | 10600 nM | 15300 nM | 16400 nM | 71 | 112000 nM | – | 2 | – | –
6 | COc1c(-c2ccc3cc(NS(C)(=O)=O)ccc3c2)cc(-n2ccc(=O)[nH]c2=O)cc1C(C)(C)C [DASABUVIR] | – | – | – | – | – | – | – | – | – | – | – | – | – | – | – | – | – | 1.8 nM | –
7 | CN1C(=O)N(CC(=O)NO)C(=O)C12CCCc1ccccc12 (configuration not stated) | 1450 nM | – | 210 nM | – | 99 | – | 682 | – | 1910 nM | 4690 nM | 27600 nM | 42100 nM | 28200 nM | 15 | 143000 nM | – | 1 | – | Active
8 | O=C1Cn2c(cc3ccccc32)C(=O)N1O | 126000 nM | – | – | – | > 1.6 | – | – | – | – | – | – | – | – | – | > 200000 nM | – | – | – | –

— ChEMBL document CHEMBL4373658, “Scaffold hybridization strategy towards potent hydroxamate-based inhibitors of Flaviviridae viruses and Trypanosoma species” (Medchemcomm, 2019)
